The values that follow come from ChEMBL document CHEMBL1145162, “6-aryl-8H-indeno[1,2-d]thiazol-2-ylamines: A1 adenosine receptor agonist allosteric enhancers having improved potency” (J Med Chem, 2005).

Usually Inhibition stands for the change of the read-out against control, counted positive when it falls. As usually defined, the EC50 is the concentration that produces a half-maximal response. In general, inhibition refers to the share of the control response that was lost under treatment.

Test [1] has as its target T1, Adenosine receptor A1 (Homo sapiens) (UniProt P30542).
T1 sequence (whole entry): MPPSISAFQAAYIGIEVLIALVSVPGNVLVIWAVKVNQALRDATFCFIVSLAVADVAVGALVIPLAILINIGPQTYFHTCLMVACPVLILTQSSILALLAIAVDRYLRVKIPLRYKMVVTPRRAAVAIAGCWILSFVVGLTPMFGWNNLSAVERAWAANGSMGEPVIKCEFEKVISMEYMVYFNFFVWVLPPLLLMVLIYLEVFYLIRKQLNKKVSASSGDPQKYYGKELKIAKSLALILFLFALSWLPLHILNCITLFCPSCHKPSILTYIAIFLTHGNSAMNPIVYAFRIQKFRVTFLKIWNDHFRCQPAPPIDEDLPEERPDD
The test can be described thus: In vitro allosteric enhancer (AE) activity for adenosine A1 receptor maximal score from curve fitting.

Test [2] concerns the target T2, Adenosine receptor A1 (Homo sapiens, UniProt P30542).
T2 sequence (P30542 whole entry): T1 sequence (whole entry)
The test can be described thus: Antagonist activity against adenosine A1 receptor. The class given is functional. Details: concentration or dose not given beside the values. The essentials:
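Equilibrium binding on CHO-K1 hA1AR membranes (15 μg) in 10 mM HEPES pH 7.4, 1 mM EDTA, 1 U/mL adenosine deaminase, 4 nM [3H]CPX. Mixed with an equal volume of 200 μM enhancer in HEPES–10% DMSO; 200 μM NECA for nonspecific binding. Incubated 3 h at room temperature, then filtered.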

Test [3] addresses T3, Adenosine receptor A3 (Homo sapiens) (UniProt P0DMS8).
T3 sequence (whole entry): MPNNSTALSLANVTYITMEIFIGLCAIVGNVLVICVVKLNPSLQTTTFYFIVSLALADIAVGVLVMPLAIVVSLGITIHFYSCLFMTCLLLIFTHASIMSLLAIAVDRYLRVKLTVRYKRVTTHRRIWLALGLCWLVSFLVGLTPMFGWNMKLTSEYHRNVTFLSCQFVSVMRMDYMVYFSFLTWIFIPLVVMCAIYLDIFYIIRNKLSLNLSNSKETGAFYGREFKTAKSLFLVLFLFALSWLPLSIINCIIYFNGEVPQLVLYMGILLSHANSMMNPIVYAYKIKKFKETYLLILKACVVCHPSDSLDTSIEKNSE
The test can be described thus: In vitro allosteric enhancer (AE) activity for adenosine A3 receptor at 50 uM.

The target of test [4] is T1, Adenosine receptor A1 (Homo sapiens). The test can be described thus: Allosteric enhancer activity against adenosine A1 receptor.
The target is the same in test [5]. The test can be described thus: (§1) In vitro allosteric enhancer (AE) activity for adenosine A1 receptor at 50 uM. The essentials: (§2)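 Single-point screen on membranes from CHO-K1 cells stably expressing hA1AR. Candidate enhancer was added at 50 μM final for 5 min. Dissociation was then started with 8-cyclopentyltheophylline plus GTPγS and run 10 min. Score = % specific agonist binding remaining; two to three assays, each in triplicate.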

Test [6] addresses Adenosine receptor A2a (Homo sapiens) (UniProt P29274). The test can be described thus: In vitro allosteric enhancer (AE) activity for adenosine A2A receptor at 50 uM.
Test [7] deals with T1, Adenosine receptor A1 (Homo sapiens). The description is as §1. In a few lines: as §2
The source holds these as a separate data set.

The target is the same in test [8]. The test can be described thus: Allosteric enhancer (AE) activity against human adenosine A1 receptor at 50 uM. In a few lines:
as §2

Test [9] has the same target. The test can be described thus: Inhibition of human adenosine receptor A1 at 10 uM. The essentials: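 CHO-K1 hA1AR membranes at 0.5 mg/mL in 10 mM HEPES pH 7.4 with 1 mM EDTA, 1 U/mL adenosine deaminase, 5 mM MgCl2 and 2 nM [3H]CPX. Mixed 1:1 with buffer containing 20 μM enhancer. Equilibrium 3 h at room temperature; 100 μM NECA defined nonspecific binding. Inhibition expressed relative to control specific binding; duplicate assays.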

Test [10] deals with T4, Adenosine receptor A1 (Rattus norvegicus) (UniProt P25099).
T4 sequence (whole entry): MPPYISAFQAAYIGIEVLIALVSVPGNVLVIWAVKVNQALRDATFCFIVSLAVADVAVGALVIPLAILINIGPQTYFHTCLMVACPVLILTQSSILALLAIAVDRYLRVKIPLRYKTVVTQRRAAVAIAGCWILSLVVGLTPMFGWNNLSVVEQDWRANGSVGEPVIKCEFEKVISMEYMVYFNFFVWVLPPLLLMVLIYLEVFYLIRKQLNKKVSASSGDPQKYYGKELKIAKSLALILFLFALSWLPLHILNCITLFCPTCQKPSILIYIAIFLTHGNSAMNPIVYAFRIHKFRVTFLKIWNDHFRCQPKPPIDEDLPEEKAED
The test can be described thus: Allosteric enhancer (AE) activity against rat adenosine A1 receptor.

Test [11] deals with T3, Adenosine receptor A3 (Homo sapiens). The test can be described thus: Inhibition of human adenosine receptor A3 at 10 uM.
Test [12] has as its target T1, Adenosine receptor A1 (Homo sapiens). Described as §1. In a few lines: as §2
This is another data set of the same source.

Test [13] concerns the target T4, Adenosine receptor A1 (Rattus norvegicus). The test can be described thus: Allosteric enhancer (AE) activity against rat adenosine A1 receptor at 50 uM.

Chain of Adenosine receptor A2a (Homo sapiens) (P29274 whole entry): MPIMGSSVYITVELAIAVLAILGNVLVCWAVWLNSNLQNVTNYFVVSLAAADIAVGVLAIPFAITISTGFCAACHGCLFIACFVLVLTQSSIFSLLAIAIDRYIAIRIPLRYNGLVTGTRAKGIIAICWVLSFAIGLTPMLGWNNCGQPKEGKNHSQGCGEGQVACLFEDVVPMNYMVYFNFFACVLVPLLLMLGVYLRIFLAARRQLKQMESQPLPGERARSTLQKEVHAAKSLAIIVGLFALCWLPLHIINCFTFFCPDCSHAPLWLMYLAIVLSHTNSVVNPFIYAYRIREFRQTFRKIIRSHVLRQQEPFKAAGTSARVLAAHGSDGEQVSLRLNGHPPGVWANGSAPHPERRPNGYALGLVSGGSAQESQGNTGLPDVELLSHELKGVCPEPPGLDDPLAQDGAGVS

As to `Nc1nc2c(s1)Cc1cc(-c3ccccc3C(F)(F)F)ccc1-2`, the Allosteric enhancer (AE) in [1] came to 57%. Moreover, the Inhibition in test [2] is greater than 10%. For the same compound, the results for the Alloste ic enhan er (AE) in test [3], in test [5] and in test [6] were 6.6%, 50.1% and 0%, respectively. For the same compound, the EC50 in test [4] is 5.1 µM.
`COc1ccc(-c2ccc3c(c2)Cc2sc(N)nc2-3)cc1`: the Alloste ic enhan er (AE) in test [7] was determined as 90.2%; in [8], 72%; in test [3], 18%; in test [5], 87%; in test [10] it was 32.3%; in [6] it was 0%. The compound also displayed an Inhibition in test [2] of 13.3%. Besides, the inhibition in test [9] was found to be 25.2%; in [11] it was 37.6%.
Take `Nc1nc2c(s1)Cc1cc(-c3ccc4c(c3)OCO4)ccc1-2`: the Alloste ic enhan er (AE) was determined as 90.7% in [8]; 2.9% in test [3]; 82% in test [5]; 48.8% in [10]; 0% in test [6]. Further, the Allosteric enhancer (AE) in test [1] was found to be 91%. The compound further gave an Inhibition in test [2] of 11.6%. For the same compound, the inhibition in test [9] is 10.5%; in test [11], 22.5%.
`CN(C)c1ccc(-c2ccc3c(c2)Cc2sc(N)nc2-3)cc1`: the Alloste ic enhan er (AE) in test [12] is 81.8%; in [8], 67.9%; in test [3] it was 24.8%; in test [5], 81%; in [10], 31.7%; in test [6], 3.4%. In test [2], this compound registered an Inhibition of 12.5%. The values for the inhibition in [9] and in test [11] were 23.1% and 38.6%, respectively.
For `Cc1ccc(C)c(-c2ccc3c(c2)Cc2sc(N)nc2-3)c1`, the Allosteric enhancer (AE) in test [1] was 51%. Moreover, the Inhibition in test [2] was greater than 10%. For the same compound, the values for the Alloste ic enhan er (AE) in [3], in test [5] and in [6] were 0%, 47.7% and 0%, respectively. Further, the EC50 in test [4] is 7.3 µM.
For the compound `COc1ccc(-c2ccc3c(c2)Cc2sc(N)nc2-3)cc1OC`, the Alloste ic enhan er (AE) in test [13] is 39.1%; in test [8] it was 83.9%; in [3] it was 10.1%; in test [5], 82%; in [6], 0.2%. For the same compound, the Allosteric enhancer (AE) in [1] turned out to be 82.7%. The compound also gave an Inhibition in test [2] of 19.2%. In addition, the inhibition in test [9] came out at 18.8%; in test [11], 45%.
Consider `Nc1nc2c(s1)Cc1cc(-c3cccc4ccccc34)ccc1-2`, for which the Allosteric enhancer (AE) in [1] was determined as 65.6%. This compound also had an Inhibition in test [2] greater than 13%. Also, the Alloste ic enhan er (AE) in test [3] was found to be 4.2%; in test [5], 61.2%; in [6], 0%. Besides, in test [4], the EC50 was found to be 3 µM.
